Compounds with a hit are over-represented: about 1.4% of the library has one in this group of screens.
Casp6 inh: blocks human caspase-6 cleavage activity; purified caspase-6, Z-VEID-R110 cleavage fluorescence; inhibition, % at 12.5 µM; actives 0.53% (n = 350,000);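 active = mean inhibition across replicates at least about 35%, with every replicate also reaching that limit, limit read from the data; inconclusive = only one of the two criteria met; inactive = neither criterion met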;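 also: 0% = median of neutral control wells and 100% = no fluorescence left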
Target sequence (P55212 24-179 limits assumed): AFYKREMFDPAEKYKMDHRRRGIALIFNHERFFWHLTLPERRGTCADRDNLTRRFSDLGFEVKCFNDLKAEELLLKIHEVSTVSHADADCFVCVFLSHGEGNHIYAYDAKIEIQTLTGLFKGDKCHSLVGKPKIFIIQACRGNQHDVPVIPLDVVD
Target sequence (P55212 194-293 limits assumed): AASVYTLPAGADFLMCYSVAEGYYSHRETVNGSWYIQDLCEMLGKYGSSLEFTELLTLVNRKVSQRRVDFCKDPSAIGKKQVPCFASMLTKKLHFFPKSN
T cell HTS: modulates CD8 T cell binding to vesicles | 2C CD8+ T cell-vesicle binding, flow cytometry; hits give low values | response (vesicle binding), % at 7 µM | actives 0.068% (n = 330,000) | AID 2052;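 active = response, share of CD8 T cells binding vesicles, and their 90th percentile fluorescence all below set limits, cut at about 80% in these data, passing the limit was not always enough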;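 also: values below 100% mean blocked vesicle binding to the CD8+ T cells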
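Assay system: 2C TCR transgenic mouse naive CD8+ T cells, MACS-purified | Read-out: CD8+ gate FL2 mean fluorescence as % of same-row positive control | Signal: High-throughput flow cytometry with anti-B7-1 and anti-CD8 staining | Timing: Binding step 1.5 h, 37 °C, antibody labelling 20 min, ice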
Myeloid diff MLP: promotes myeloid progenitor differentiation. calls only at 10 µM. AID 624256. ER-HoxA9 myeloid progenitors, lysozyme-GFP differentiation, flow cytometry. actives 1% (n = 360,000);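 active = normalized GFP-positive differentiation at or above the plate's own cutoff, the solvent-only control mean plus 3 SD; inconclusive = no clear call, values can overlap the other calls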;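 also: cells exposed to compound for four days before flow analysis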
Vif inh: HIV Vif inhibition | HEK293T cells, Vif self-association by quenched fluorescence, imaging, 24 h | inhibition, % at 7.49 µM | actives 0.35% (n = 340,000) | AID 602346; in the data active = inhibition above about 50%, passing the limit was not always enough; inconclusive = no clear call, values can overlap the other calls; inactive = below about 31%
The depositor's hits bear a star; i = inactive; ? = inconclusive; . = no result given; + = active, no number; ! = not confirmed by another sample.

SMILES	Casp6 inh	T cell HTS	Myeloid diff MLP	Vif inh
CN=c1sc2c(n1C)C(=O)c1ccccc1C2=O	63*	.	i	-1
Cc1cccc(NC(=S)N(CCCN2CCOCC2)Cc2ccccn2)c1	.	104	i	-4
COc1ccc(Nc2nc(Cl)c(C=O)s2)cc1	.	155	+	-2
O=C1CC(N2CCSCC2)C(=O)N1c1cccc(Cl)c1 (configuration not stated)	44*	83	i	-5
Cc1cc(C)c2nc(N3C(=O)C(O)=C(C(=O)c4ccco4)C3c3ccco3)sc2c1 (configuration not stated)	68*	322	i	6
COc1cc([C@@H]2[C@H]3CNCC=C3C(C#N)=C(N)C2(C#N)C#N)ccc1OC(C)C	.	641	+	-19
CC[N+]1=C(C)C(C)(C)c2cc(C)ccc21	4	297	+	.
COCCNc1oc(/C=C/c2ccccc2)nc1C#N	1	538	i	55*
CCCn1cc(NC(=O)c2cc(-c3ccccc3)on2)cn1	.	342	i	2
CCOc1cc(/C=C2\N=C(C)OC2=O)cc(Br)c1OCCc1ccccc1	8	184	i	13
CC1(C)CC(C(CCN(Cc2ccccc2)C(=O)c2ccco2)c2ccc(F)cc2)CCO1 (configuration not stated)	.	414	i	0
O=C(NCCN1CCc2ccccc2C1)C1CCN(S(=O)(=O)N2CCC3(CC2)OCCO3)CC1	-2	273	i	1
O=C(O)c1ccccc1NS(=O)(=O)c1ccc(NN=Cc2cccc(Cl)c2)c([N+](=O)[O-])c1	62*	518	i	-4
CCNc1nc(-c2cc(C)n(Cc3ccco3)c2C)cs1	51*	i	i	3
Cc1cc(C)c2nc3sc(C(=O)N4CCOCC4)c(N)c3cc2c1	2	706	.	67*
COc1cc(-c2noc(C)c2/C=C/c2ccc(C(=O)O)cc2)cc(OC)c1OC	35*	865	i	3
CCn1c2ccccc2c2cc(NC(=O)CSc3nnc(-c4ccccc4)o3)ccc21	.	203	+	8
O=C(C1CCC1)N1CC(=O)N2[C@@H](CO)[C@@H](c3ccc(C4=CCCCC4)cc3)[C@@H]2C1	2	.	.	.
C[C@@H]1CN([C@H](C)CO)C(=O)c2cc(NC(=O)Cn3cnnn3)ccc2O[C@H]1CN(C)C(=O)Nc1ccc2c(c1)OCO2	-1	.	.	.
CC(=O)N1[C@H](C(=O)NC2Cc3ccccc3C2)[C@@H](CO)[C@@H]2Cn3c(ccc(-c4ccncc4)c3=O)[C@@H]21	-1	.	.	.
O=C(CSc1nnc(CNC(=O)c2ccco2)o1)Nc1ccc(Cl)cc1	-7	592	i	-4
COc1ccc(CNC(=O)C[C@@H]2C=C[C@@H](NC(=O)Nc3ccc4c(c3)OCO4)[C@@H](CO)O2)cc1	0	.	.	.
CCN1[C@H](C(=O)NCc2ccccc2)[C@@H](CO)[C@@H]2Cn3c(ccc(-c4ccccc4)c3=O)[C@@H]21	-2	.	.	.
C[C@H](CO)N1C[C@H](C)[C@H](CN(C)C(=O)Nc2ccc3c(c2)OCO3)Oc2ccc(NC(=O)Nc3cccc4ccccc34)cc2CC1=O	1	.	.	.
CCC(C)n1c(-c2cccs2)nc2nc3ccccc3nc21 (configuration not stated)	.	245	i	68*
SMILES	Casp6 inh	T cell HTS	Myeloid diff MLP	Vif inh
CO[C@H]1CN(C)C(=O)c2ccc(NC(=O)CC(F)(F)F)cc2OC[C@H](C)N(C(C)=O)C[C@H]1C	2	.	.	.
Cc1nn(C)cc1S(=O)(=O)Nc1ccc2c(c1)OCCO2	-2	402	i	-2
COCC(=O)N(C)C[C@H]1Oc2ncc(-c3ccc(C#N)cc3)cc2C(=O)N([C@@H](C)CO)C[C@H]1C	-5	.	.	.
O=C(CC1CC1)N[C@H]1C[C@@H]2O[C@H](CO)CC[C@@H]2O[C@@H]1CCc1ccc(C#Cc2ccccc2)cc1	-1	.	.	.
CN1[C@@H]2c3ccc(-c4ccc(F)cc4)c(=O)n3C[C@@H]2[C@@H](CO)[C@@H]1C(=O)NCC1CC1	1	.	.	.
C[C@H](CO)N1C[C@H](C)[C@H](CN(C)Cc2ccncc2)Oc2ncc(C#CC3CCCC3)cc2C1=O	2	.	.	.
CCOC(=O)c1sc2nc(CC(=O)OC)nc(NCc3ccco3)c2c1C	.	.	+	-3
CCOC(=O)C1=C(COC(=O)/C=C/c2ccc(OC)cc2)NC(=O)NC1C (configuration not stated)	0	.	i	1
CC1=C/C(=C\c2ccc(Br)o2)C(=O)O1	83*	188	i	2
CC(C)(C)c1ccc(C2=NC(=O)C(CC(=O)O)S2)cc1 (configuration not stated)	6	466	+	16
Cc1ccc(-n2ncc3c(N4CCCC(C)C4)ncnc32)c(C)c1 (configuration not stated)	1	43*	i	-9
COC(=O)c1ccc(C(=O)OC)c(NS(C)(=O)=O)c1	.	340	i	72*
CC(C)c1cn(CC[C@H]2CC[C@@H](NS(=O)(=O)Cc3ccccc3)[C@H](CO)O2)nn1	-1	.	.	.
COc1ccc(C(=O)c2sc3nc(-c4ccccc4)ccc3c2N)cc1	.	i	+	i
Cc1ccc(NC(=O)C2CCN(c3ncnc4sc(C)c(C)c34)CC2)cc1S(=O)(=O)N(C)C	1	204	i	-17
COC1=CC(=O)c2nc(Cl)ccc2C1=O	100*	.	?	8
CSCCC(NS(=O)(=O)c1ccc2ccccc2c1)C(=O)OCC(=O)c1ccc(C(C)C)cc1 (configuration not stated)	.	678	+	-7
CC1(Oc2ccc(Cl)cc2)CCN(Cc2ccc(OC(F)(F)F)cc2)C1 (configuration not stated)	2	.	i	7
O=C(C[n+]1cccc2ccccc21)c1ccc([N+](=O)[O-])cc1	4	157	+	-5
C[C@H](CO)N1C[C@H](C)[C@@H](CN(C)C(=O)c2ccncc2)OCc2cnnn2CCCC1=O	39*!	.	?	0
O=C(Nc1cnn(Cc2ccc(F)cc2)c1)c1cc(-c2cccs2)on1	-1	308	i	57*
C/C(=N/NC(=O)c1cc(O)c(O)c(O)c1)c1ccc([N+](=O)[O-])cc1	74*	.	i	2
COC(=O)c1sc(N2C(=O)C(=O)/C(=C(/O)c3ccccc3)C2c2ccco2)nc1C (configuration not stated)	37*	155	i	7
COc1ccccc1OCCCC(=O)NCc1ccco1	.	234	i	59*
Cc1ccc([N+](=O)[O-])cc1NC(=O)C(C)N1CCCCC1 (configuration not stated)	40*	284	i	12
